Publication PMC9924312 (Asian Pacific Journal of Cancer Prevention : APJCP, 2022)

How the values were obtained:
neuroblastoma SH-SY5Y = assay: MTT antiproliferative assay, 72 h exposure; format: cell-based, human
Outline: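 SH-SY5Y cells were kept in 1:1 EMEM/F12 with 10% FBS at 37°C under 5% CO2. After trypsin/EDTA detachment and trypan-blue counting, cells were plated in 96-well format and allowed 24 h to attach. They were then incubated ±test compound for 72 h. IC50 was derived from a logarithmic trend line of the cytotoxicity plots.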

[1] = system: dermal fibroblasts (BJ ATCC CRL-2522); assay: MTT antiproliferative assay on normal cells, 72 h exposure; format: cell-based, human; details: read-out: IC50 Fibroblast
Outline: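 Human BJ dermal fibroblasts were grown in DMEM at 37°C under humidified 5% CO2. Cells were detached with 0.25% trypsin/0.53 mM EDTA, counted by trypan blue, seeded in 96-well plates and left 24 h to attach, then exposed to test compound or no drug for 72 h. IC50 was taken from a logarithmic trend line.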

IC50 (neuroblastoma SH-SY5Y; read-out: IC50 SH-SY5Y, MTT, 72 h): 1060 ± 190 nM
Structure (SMILES): CC(=O)O.CCN(CC)CC[n+]1ccc2c(C)c3[nH]c4ccc(O)cc4c3c(C)c2c1 [Compound 3]
% SH-SY5Y 10µM (percentage inhibition) (neuroblastoma SH-SY5Y; 10 µM, 72 h exposure): 74.22 ± 0.025% | % SH-SY5Y 50µM (percentage inhibition) (neuroblastoma SH-SY5Y; 50 µM, 72 h exposure): 78.23 ± 0.057% | IC50 [1]: 303 ± 1 nM
